Results on five compounds are retold here after ChEMBL document CHEMBL1133577, “Design and synthesis of piperazine-based matrix metalloproteinase inhibitors” (J Med Chem, 2000).

One assay has as its target Stromelysin-1 (Homo sapiens, UniProt P08254). The assay can be described thus: In vitro inhibitory activity against matrix metalloprotease-3 (MMP-3).
Assay [1] has as its target Matrix metalloproteinase-9 (Homo sapiens, UniProt P14780). The assay can be described thus: In vitro inhibitory activity against matrix metalloprotease-9 (MMP-9).
In another assay the target is T1, Matrilysin (Homo sapiens, UniProt P09237).
T1 sequence (P09237 whole entry): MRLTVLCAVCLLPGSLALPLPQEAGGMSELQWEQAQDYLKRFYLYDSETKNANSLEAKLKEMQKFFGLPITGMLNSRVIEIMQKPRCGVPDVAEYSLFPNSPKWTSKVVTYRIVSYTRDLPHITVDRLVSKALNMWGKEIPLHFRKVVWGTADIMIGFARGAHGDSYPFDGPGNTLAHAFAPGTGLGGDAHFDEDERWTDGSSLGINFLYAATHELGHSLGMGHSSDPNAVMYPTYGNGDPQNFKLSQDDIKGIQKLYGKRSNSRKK
The assay can be described thus: In vitro inhibitory activity against matrix metalloprotease-7 (MMP-7). An outline of the steps:
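MMP-7 supplied as active enzyme. It was incubated with 8 µM […] in 50 mM Tris-HCl pH 7.5, 10 mM CaCl2, 0.15 M NaCl, 0.05% Brij for 20-30 min at 37 °C with varying inhibitor. The reaction was quenched with 50 mM EDTA and fluorescence read at ex 328/em 393 nm. Activity is expressed as % of uninhibited control, triplicates; IC50 from 4-parameter logistic fit.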

A further assay addresses T2, Interstitial collagenase (Homo sapiens, UniProt P03956).
T2 sequence (P03956 whole entry): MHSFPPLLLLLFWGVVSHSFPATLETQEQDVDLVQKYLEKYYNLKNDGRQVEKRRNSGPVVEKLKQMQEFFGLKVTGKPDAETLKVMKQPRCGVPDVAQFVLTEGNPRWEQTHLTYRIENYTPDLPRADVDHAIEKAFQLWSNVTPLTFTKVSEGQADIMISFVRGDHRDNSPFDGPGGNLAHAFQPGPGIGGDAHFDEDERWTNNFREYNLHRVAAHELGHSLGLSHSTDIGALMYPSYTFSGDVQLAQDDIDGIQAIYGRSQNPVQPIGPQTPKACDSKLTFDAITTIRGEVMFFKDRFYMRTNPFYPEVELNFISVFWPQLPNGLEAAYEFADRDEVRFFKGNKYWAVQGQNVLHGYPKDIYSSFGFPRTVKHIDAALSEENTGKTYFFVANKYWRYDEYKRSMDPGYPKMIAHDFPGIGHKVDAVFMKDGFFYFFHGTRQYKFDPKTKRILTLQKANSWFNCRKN
The assay can be described thus: In vitro inhibitory activity against matrix metalloprotease-1 (MMP-1).

The target of the next assay is Collagenase 3 (Homo sapiens, UniProt P45452). In words: In vitro inhibitory activity against matrix metalloprotease-13 (MMP-13).

Molecules are shown by their SMILES.

Sequence of Matrix metalloproteinase-9 (P14780 whole entry): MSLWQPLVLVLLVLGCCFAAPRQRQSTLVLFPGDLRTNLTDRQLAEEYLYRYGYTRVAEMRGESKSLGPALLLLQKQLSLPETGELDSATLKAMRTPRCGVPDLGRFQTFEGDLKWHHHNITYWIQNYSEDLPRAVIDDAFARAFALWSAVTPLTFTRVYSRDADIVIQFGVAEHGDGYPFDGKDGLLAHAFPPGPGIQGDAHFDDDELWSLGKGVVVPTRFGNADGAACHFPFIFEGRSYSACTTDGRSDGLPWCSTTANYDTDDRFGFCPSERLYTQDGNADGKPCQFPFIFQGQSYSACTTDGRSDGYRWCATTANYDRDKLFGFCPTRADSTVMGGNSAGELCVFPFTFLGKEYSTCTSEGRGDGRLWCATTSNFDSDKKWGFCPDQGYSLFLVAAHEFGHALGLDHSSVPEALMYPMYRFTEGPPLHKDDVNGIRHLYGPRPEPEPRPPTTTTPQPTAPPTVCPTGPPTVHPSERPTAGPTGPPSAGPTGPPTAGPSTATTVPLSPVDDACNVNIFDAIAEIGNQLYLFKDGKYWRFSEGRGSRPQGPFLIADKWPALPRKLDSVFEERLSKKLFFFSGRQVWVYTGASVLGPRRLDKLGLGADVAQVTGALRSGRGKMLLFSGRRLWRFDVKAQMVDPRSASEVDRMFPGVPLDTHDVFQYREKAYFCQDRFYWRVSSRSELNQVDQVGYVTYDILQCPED
Sequence of Stromelysin-1 (P08254 whole entry): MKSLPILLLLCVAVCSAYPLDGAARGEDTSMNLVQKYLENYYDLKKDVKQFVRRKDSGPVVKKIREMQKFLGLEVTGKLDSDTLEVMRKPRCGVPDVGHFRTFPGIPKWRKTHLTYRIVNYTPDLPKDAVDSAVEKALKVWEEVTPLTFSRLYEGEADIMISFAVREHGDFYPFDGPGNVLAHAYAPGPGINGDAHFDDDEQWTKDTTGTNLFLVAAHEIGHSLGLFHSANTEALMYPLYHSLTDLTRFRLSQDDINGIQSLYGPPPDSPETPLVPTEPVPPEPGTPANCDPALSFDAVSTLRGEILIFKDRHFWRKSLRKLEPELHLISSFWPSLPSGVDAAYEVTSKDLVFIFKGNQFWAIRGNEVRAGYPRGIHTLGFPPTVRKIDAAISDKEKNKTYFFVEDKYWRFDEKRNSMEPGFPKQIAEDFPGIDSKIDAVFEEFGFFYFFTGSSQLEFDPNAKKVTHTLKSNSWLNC

Turning to `CCCCCCN(C)C(=O)N1CCN(S(=O)(=O)c2ccc(OC)cc2)C(C(=O)NO)C1` (stereo not given), the IC50 (commonly the concentration that inhibits the measured activity by half) turned out to be 4.3 nM against Stromelysin-1; 6 nM in assay [1]; 3240 nM against Matrilysin; 71 nM against Interstitial collagenase; 1.9 nM on Collagenase 3.

Regarding `COc1ccc(S(=O)(=O)N2CCN(C(=O)c3c(-c4ccccc4)noc3C)CC2C(=O)NO)cc1` (stereo not given), the IC50 on Stromelysin-1 came out at 410 nM; in assay [1], 22 nM; against Matrilysin, 22100 nM; on Interstitial collagenase it was 1320 nM; at Collagenase 3, 27 nM.

As to `COc1ccc(S(=O)(=O)N2CCN(C(=O)[C@@H](O)C(C)C)CC2C(=O)NO)cc1` (stereo not given in full), the IC50 at Stromelysin-1 is 60 nM; in assay [1] it was 4.4 nM; at Matrilysin, 1690 nM; at Interstitial collagenase it was 227 nM; against Collagenase 3, 1 nM.

On to `CCCCCCN1CCN(S(=O)(=O)c2ccc(OC)cc2)C(C(=O)NO)C1` (stereo not given), for which the IC50 amounted to 71 nM at Stromelysin-1; 17 nM in assay [1]; 15700 nM against Matrilysin; 996 nM at Interstitial collagenase; 4.2 nM on Collagenase 3.

In the case of `CCCCCCNC(=O)N1CCN(S(=O)(=O)c2ccc(OC)cc2)C(C(=O)NO)C1` (stereo not given), the IC50 is 28 nM on Stromelysin-1; 2.6 nM in assay [1]; 497 nM against Matrilysin; 30 nM against Interstitial collagenase; 1.4 nM at Collagenase 3.
